Where two headings read alike, the source gives them in different places.
Legend:
[1] = system: MV4–11 human AML cell line; test: In vitro cytotoxic activity, Alamar Blue viability assay; type: cell-based
[2] = system: AML patient cells (bulk, CD34+, CD34+CD38−, CD34+CD38+); test: Apoptosis; type: cell-based; conditions: Homo sapiens, 24 h
How it was run: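 Fresh peripheral blood came from AML patients with blasts of 95% or higher. Mononuclear cells were isolated on Ficoll-Hypaque and cultured in RPMI 1640 with 10% heat-inactivated FCS, 2mM glutamine and penicillin/streptomycin, on murine MS-5 stromal cells. Cells were stained for CD45, CD34, CD38 and annexin V Cy5, with leukemic cells gated as CD45+. Flow cytometry gave % annexin V+ cells, and EC50 was derived across test compound concentrations. Representative of two patients' samples.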

[3] = system: AML patient cells (bulk, CD34+, CD34+CD38−, CD34+CD38+); test: Viable cell count in AML patients' samples, flow cytometry; type: cell-based; conditions: Homo sapiens, 24 h
How it was run: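 AML patient peripheral blood (blasts 95% or higher) was Ficoll-Hypaque purified and cultured in RPMI 1640 with 10% heat-inactivated FCS, 2mM glutamine and penicillin/streptomycin, cocultured with murine MS-5 stromal cells. Leukemic cells were gated CD45+ and subdivided by CD34/CD38. Viable counts came from CountBright beads on annexin V/7-AAD-negative events by flow cytometry. EC50 was derived across test compound concentrations. Representative of two patients' samples.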

[4] = MTD following a single i.v. injection in rats; conditions: Sprague Dawley, rat, in vivo, iv
[5] = system: Sprague-Dawley rats; conditions: rat, in vivo, iv
[6] = rat, in vivo
[7] = beagle, dog, in vivo
[8] = in vivo; conditions: rat
[9] = 7-day repeat dose i.v. rat toxicology comparison study; conditions: both, Sprague-Dawley, rat, in vivo, iv
[10] = system: Sprague-Dawley rats; test: as above; conditions: MRx102 3.0 mg/kg/day or triptolide 0.3 mg/kg/day i.v.
[11] = female, Sprague Dawley, iv, 0.05 mg/kg/day
[12] = female, Sprague Dawley, iv, 0.15 mg/kg/day
[13] = female, Sprague-Dawley, iv, 3 mg/kg/day
[14] = male, Sprague Dawley, iv, 0.05 mg/kg/day
[15] = male, Sprague Dawley, iv, 0.15 mg/kg/day
[16] = male, Sprague Dawley, iv, 0.3 mg/kg/day
[17] = male, Sprague Dawley, iv, 0.5 mg/kg/day
[18] = male, Sprague Dawley, iv, 1.5 mg/kg/day
[19] = male, Sprague Dawley, iv, 3 mg/kg/day
[20] = male, Sprague-Dawley, iv, 1.5 mg/kg/day
[21] = male, Sprague-Dawley, iv, 3 mg/kg/day
[22] = female, Sprague Dawley, iv, 0.3 mg/kg/day

CC(C)[C@]12O[C@H]1[C@@H]1O[C@]13[C@]1(O[C@H]1C[C@H]1C4=C(CC[C@@]13C)C(=O)OC4)[C@@H]2O [Triptolide]
IC50 ([1]; MV4-11, 24 h): 24.1 nM
IC50 ([1]; MV4-11, 48 h): 7.29 nM
IC50 ([1]; MV4-11, 72 h): 5.6 nM
EC50 ([2]; read-out: EC50 - Annexin V +, 24 h, + MS-5, Bulk): 2.34 nM
EC50 ([2]; read-out: EC50 - Annexin V +, 24 h, + MS-5, CD34+): 2.35 nM
EC50 ([2]; read-out: EC50 - Annexin V +, 24 h, + MS-5, CD34+38+): 2.3 nM
EC50 ([2]; read-out: EC50 - Annexin V +, 24 h, + MS-5, CD34+38−): 2.37 nM
EC50 ([2]; read-out: EC50 - Annexin V +, 24 h, Alone, Bulk): 2.13 nM
EC50 ([2]; read-out: EC50 - Annexin V +, 24 h, Alone, CD34+): 2.13 nM
EC50 ([2]; read-out: EC50 - Annexin V +, 24 h, Alone, CD34+38+): 2.09 nM
EC50 ([2]; read-out: EC50 - Annexin V +, 24 h, Alone, CD34+38−): 2.14 nM
EC50 ([3]; read-out: EC50 -Cell Count, 24 h, + MS-5, Bulk): 2.33 nM
EC50 ([3]; read-out: EC50 -Cell Count, 24 h, + MS-5, CD34+): 2.38 nM
EC50 ([3]; read-out: EC50 -Cell Count, 24 h, + MS-5, CD34+38+): 2.62 nM
EC50 ([3]; read-out: EC50 -Cell Count, 24 h, + MS-5, CD34+38−): 2.3 nM
EC50 ([3]; read-out: EC50 -Cell Count, 24 h, Alone, Bulk): 2.19 nM
EC50 ([3]; read-out: EC50 -Cell Count, 24 h, Alone, CD34+): 2.15 nM
EC50 ([3]; read-out: EC50 -Cell Count, 24 h, Alone, CD34+38+): 2.13 nM
EC50 ([3]; read-out: EC50 -Cell Count, 24 h, Alone, CD34+38−): 2.13 nM
MTD ([4]; female): 0.317 mg/kg
MTD ([4]; male): 0.63 mg/kg
histopathology, females [5]: no microscopic effect
histopathology, males [5]: intraluminal cellular debris in the epididymis
reticulocytes [5]: decreased reticulocytes
T1/2,e of triptolide after MRx102 injection relative to after triptolide ([6]; Sprague-Dawley): over 7 fold
T1/2,e range ([6]; Sprague-Dawley): 51 to 222 min
AUC0-inf Median ([6]; both, Sprague Dawley, iv): 29.69 ng·h/mL
Cmax Median ([6]; both, Sprague Dawley, iv): 23.8 ng/mL
Cmax range ([6]; both, Sprague Dawley, iv): 7.83 to 41.1 ng/mL
T1/2,e Median ([6]; both, Sprague Dawley, iv): 96 min
T1/2,e range ([6]; both, Sprague Dawley, iv): 51 to 786 min
AUC0-inf [6, 11]: 8.14 ng·h/mL
Cl [6, 11]: 6.1 L/h
Cmax [6, 11]: 11.0 ng/mL
Vz [6, 11]: 2.2 L
AUC0-inf [6, 12]: 36.82 ng·h/mL
Cl [6, 12]: 4.1 L/h
Cmax [6, 12]: 48.6 ng/mL
Vz [6, 12]: 1.3 L
Cmax range ([6]; female, Sprague-Dawley, iv, 3 mg/kg): 11.8 to 41.1 ng/mL
Cmax [6, 13]: 41.1 ng/mL
Tmax [6, 13]: 60 min
T1/2,e [6, 14]: 10.2 min
Vz [6, 14]: 0.2 L
AUC0-inf [6, 15]: 37.95 ng·h/mL
C0 [6, 15]: 130 ng/mL
Cl [6, 15]: 4.0 L/h
Cmax [6, 15]: 49.7 ng/mL
T1/2,e [6, 15]: 12.6 min
Vz [6, 15]: 1.2 L
AUC0-inf [6, 16]: 75.92 ng·h/mL
C0 [6, 16]: 273 ng/mL
Cl [6, 16]: 4.0 L/h
T1/2,e [6, 16]: 14.4 min
AUC0-inf [6, 17]: 15.97 ng·h/mL
T1/2,e [6, 17]: 51 min
AUC0-inf [6, 18]: 164.8 ng·h/mL
Cmax [6, 18]: 9.17 ng/mL
T1/2,e [6, 18]: 786 min
Tmax [6, 18]: 30 min
AUC0-inf [6, 19]: 66.12 ng·h/mL
Cmax [6, 19]: 16.0 ng/mL
T1/2,e [6, 19]: 222 min
AUC0-inf [6, 20]: 12.66 ng·h/mL
Cmax [6, 20]: 7.83 ng/mL
T1/2,e [6, 20]: 66 min
Cmax range ([6]; male, Sprague-Dawley, iv, 3 mg/kg): 7.83 to 32.5 ng/mL
AUC0-inf [6, 21]: 269.69 ng·h/mL
Cmax [6, 21]: 17.7 ng/mL
T1/2,e [6, 21]: 84 min
accumulation index [6]: less than unity
AUC0–24hr Median ([7]; iv): 34.83 ng·h/mL
AUC0–24hr Range ([7]; iv): 1.50 to 212.0 ng·h/mL
Cmax Median ([7]; iv): 3.44 ng/mL
Cmax range ([7]; iv): 2.0 to 49.0 ng/mL
Cmax range ([7]; female): 2.0 to 21.1 ng/mL
Cmax range ([7]; male): 2.22 to 49.0 ng/mL
AUC0–24hr ([7]; male, iv, 0.1 mg/kg/day): 25.53 ng·h/mL
Cmax ([7]; male, iv, 0.1 mg/kg/day): 2.22 ng/mL
Tmax ([7]; male, iv, 0.1 mg/kg/day): 120 min
clearance ([8]; Sprague-Dawley, Cl range): 15.5 to 102 mL/min
Vd ([8]; Sprague-Dawley, Vz range): 0.2 to 2.2 L
AUC0-inf ([8]; both, Sprague Dawley, iv, AUC0-inf Median): 51.4 ng·h/mL
Cmax ([8]; both, Sprague Dawley, iv, Cmax Median): 59 ng/mL
Cmax ([8]; both, Sprague Dawley, iv, Cmax Range): 11 to 189 ng/mL
half-life ([8]; both, Sprague Dawley, iv, T1/2,e Median): 13.2 min
half-life ([8]; both, Sprague Dawley, iv, T1/2,e Range): 9 to 23.4 min
Tmax [8, 11]: 15 min
AUC0-inf ([8]; female, Sprague Dawley, iv, 0.05 mg/kg/day, AUC0-inf): 12.5 ng·h/mL
clearance ([8]; female, Sprague Dawley, iv, 0.05 mg/kg/day, Cl): 66.7 mL/min
Cmax ([8]; female, Sprague Dawley, iv, 0.05 mg/kg/day, Cmax): 15.4 ng/mL
half-life ([8]; female, Sprague Dawley, iv, 0.05 mg/kg/day, T1/2,e): 15 min
Vd ([8]; female, Sprague Dawley, iv, 0.05 mg/kg/day, Vz): 1.4 L
Tmax [8, 12]: 15 min
AUC0-inf ([8]; female, Sprague Dawley, iv, 0.15 mg/kg/day, AUC0-inf): 72.1 ng·h/mL
clearance ([8]; female, Sprague Dawley, iv, 0.15 mg/kg/day, Cl): 35 mL/min
Cmax ([8]; female, Sprague Dawley, iv, 0.15 mg/kg/day, Cmax): 74.6 ng/mL
half-life ([8]; female, Sprague Dawley, iv, 0.15 mg/kg/day, T1/2,e): 19.8 min
Vd ([8]; female, Sprague Dawley, iv, 0.15 mg/kg/day, Vz): 1 L
Tmax [8, 22]: 15 min
AUC0-inf ([8]; female, Sprague Dawley, iv, 0.3 mg/kg/day, AUC0-inf): 162 ng·h/mL
C0 [8, 22]: 436 ng/mL
clearance ([8]; female, Sprague Dawley, iv, 0.3 mg/kg/day, Cl): 31.7 mL/min
Cmax ([8]; female, Sprague Dawley, iv, 0.3 mg/kg/day, Cmax): 189 ng/mL
half-life ([8]; female, Sprague Dawley, iv, 0.3 mg/kg/day, T1/2,e): 23.4 min
Vd ([8]; female, Sprague Dawley, iv, 0.3 mg/kg/day, Vz): 1 L
Cmax ([8]; female, Sprague-Dawley, iv, 0.3 mg/kg, Cmax range): 11 to 189 ng/mL
Tmax [8, 14]: 15 min
half-life ([8]; male, Sprague Dawley, iv, 0.05 mg/kg/day, T1/2,e): 9 min
Tmax [8, 15]: 15 min
C0 [8, 15]: 234 ng/mL
clearance ([8]; male, Sprague Dawley, iv, 0.15 mg/kg/day, Cl): 48.3 mL/min
Cmax ([8]; male, Sprague Dawley, iv, 0.15 mg/kg/day, Cmax): 59 ng/mL
half-life ([8]; male, Sprague Dawley, iv, 0.15 mg/kg/day, T1/2,e): 11.4 min
Vd ([8]; male, Sprague Dawley, iv, 0.15 mg/kg/day, Vz): 0.8 L
Tmax [8, 16]: 15 min
AUC0-inf ([8]; male, Sprague Dawley, iv, 0.3 mg/kg/day, AUC0-inf): 101 ng·h/mL
C0 [8, 16]: 383 ng/mL
clearance ([8]; male, Sprague Dawley, iv, 0.3 mg/kg/day, Cl): 50 mL/min
Cmax ([8]; male, Sprague Dawley, iv, 0.3 mg/kg/day, Cmax): 130 ng/mL
half-life ([8]; male, Sprague Dawley, iv, 0.3 mg/kg/day, T1/2,e): 10.8 min
Vd ([8]; male, Sprague Dawley, iv, 0.3 mg/kg/day, Vz): 0.8 L
Cmax ([8]; male, Sprague-Dawley, iv, 0.3 mg/kg, Cmax range): 18.2 to 130 ng/mL
NOAEL at 7 days [9]: 0.05 to 0.15 mg/kg
survival of high-dose females [10]: euthanized prior to Day 7
